The values below come from ChEMBL document CHEMBL1240526, “Development of a new epidermal growth factor receptor positron emission tomography imaging agent based on the 3-cyanoquinoline core: synthesis and biological evaluation” (Bioorg Med Chem, 2010).

Usually IC50 stands for the concentration needed to halve the response being measured. Read a low IC50 as inhibition by little substance.

The target of data set [1] is Epidermal growth factor receptor (Homo sapiens, UniProt P00533). The data set can be described thus: Inhibition of EGFR autophosphorylation in human A431 cells. It is filed as cell-based, A-431.
Epidermal growth factor receptor, sequence (P00533 whole entry): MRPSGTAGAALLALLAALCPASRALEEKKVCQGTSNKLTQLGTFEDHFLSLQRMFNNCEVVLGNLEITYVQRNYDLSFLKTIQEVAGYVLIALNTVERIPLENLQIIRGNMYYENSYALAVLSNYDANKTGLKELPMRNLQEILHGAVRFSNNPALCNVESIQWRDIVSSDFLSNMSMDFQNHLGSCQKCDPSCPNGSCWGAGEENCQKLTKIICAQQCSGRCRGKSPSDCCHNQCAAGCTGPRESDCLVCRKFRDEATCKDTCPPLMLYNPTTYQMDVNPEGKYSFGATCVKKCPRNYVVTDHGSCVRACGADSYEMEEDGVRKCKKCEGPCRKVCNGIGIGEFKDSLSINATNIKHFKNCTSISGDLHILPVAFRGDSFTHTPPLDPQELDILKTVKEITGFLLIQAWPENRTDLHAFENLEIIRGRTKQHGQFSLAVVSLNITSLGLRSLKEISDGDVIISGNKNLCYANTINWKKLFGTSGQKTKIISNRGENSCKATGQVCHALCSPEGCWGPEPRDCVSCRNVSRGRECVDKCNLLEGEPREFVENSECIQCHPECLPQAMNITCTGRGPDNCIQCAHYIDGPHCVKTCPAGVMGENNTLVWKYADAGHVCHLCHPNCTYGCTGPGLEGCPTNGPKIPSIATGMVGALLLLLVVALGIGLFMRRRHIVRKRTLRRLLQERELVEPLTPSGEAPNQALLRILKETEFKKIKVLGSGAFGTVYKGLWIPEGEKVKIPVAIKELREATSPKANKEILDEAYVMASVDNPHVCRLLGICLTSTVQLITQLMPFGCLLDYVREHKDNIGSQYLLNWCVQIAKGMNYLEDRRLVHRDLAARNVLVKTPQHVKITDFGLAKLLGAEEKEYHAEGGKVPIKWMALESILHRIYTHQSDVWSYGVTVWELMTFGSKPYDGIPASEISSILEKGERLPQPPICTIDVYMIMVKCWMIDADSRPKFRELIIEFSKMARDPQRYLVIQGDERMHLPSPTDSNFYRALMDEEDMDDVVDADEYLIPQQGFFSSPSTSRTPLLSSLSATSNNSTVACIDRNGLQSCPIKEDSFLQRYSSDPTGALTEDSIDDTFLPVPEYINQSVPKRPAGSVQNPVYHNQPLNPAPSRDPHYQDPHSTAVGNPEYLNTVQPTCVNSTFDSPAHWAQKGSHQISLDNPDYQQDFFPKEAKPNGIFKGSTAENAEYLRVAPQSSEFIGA
A further data set relates to Kidney. The data set can be described thus: Biodistribution in human A431 cell xenografted nu/nu BALB/c mouse kidney at 3.7 MBq after 60 mins. Format: ADME, organism-based, A-431. As to conditions: in vivo, 1 h. A general note: A xenograft is tissue or cells of one species grown in another, often human tumour cells in immunodeficient mice.
Data set [2] can be described thus: Biodistribution in human A431 cell xenografted nu/nu BALB/c mouse liver at 3.7 MBq after 60 mins. As to conditions: in vivo, 1 h. Format: ADME, organism-based, A-431.
The nature of data set [3]: Biodistribution in human A431 cell xenografted nu/nu BALB/c mouse gallbladder at 3.7 MBq after 60 mins. It is filed as ADME, organism-based, Gall bladder, A-431. As to conditions: in vivo, 1 h.
Data set [4] in a line: Biodistribution in human A431 cell xenografted nu/nu BALB/c mouse plasma at 3.7 MBq after 60 mins. It is filed as ADME, organism-based, A-431. As to conditions: in vivo, 1 h.
The next data set concerns Heart. The data set can be described thus: Biodistribution in human A431 cell xenografted nu/nu BALB/c mouse heart at 3.7 MBq after 60 mins. Format: ADME, organism-based, A-431. The settings on record: in vivo, 1 h.
For data set [5], the system named is Jejunum. Put plainly: Biodistribution in human A431 cell xenografted nu/nu BALB/c mouse empty jejunum at 3.7 MBq after 60 mins. Format: ADME, organism-based, A-431. The settings on record: in vivo, 1 h.
The nature of data set [6]: Biodistribution in human A431 cell xenografted nu/nu BALB/c mouse empty caecum at 3.7 MBq after 60 mins. Format: ADME, organism-based, A-431. The settings on record: in vivo, 1 h.
For another data set, the system named is Brain. The data set can be described thus: Biodistribution in human A431 cell xenografted nu/nu BALB/c mouse brain at 3.7 MBq after 60 mins. The settings on record: in vivo, 1 h. It is filed as ADME, organism-based, A-431.
The test system of data set [7] is Stomach. Put plainly: Biodistribution in human A431 cell xenografted nu/nu BALB/c mouse full stomach at 3.7 MBq after 60 mins. Format: ADME, organism-based, A-431. As to conditions: in vivo, 1 h.
Data set [8] is described as follows: Biodistribution in human A431 cell xenografted nu/nu BALB/c mouse urine at 3.7 MBq after 60 mins. Format: ADME, organism-based, A-431. The settings on record: in vivo, 1 h.
Data set [9] has as its system Duodenum. Put plainly: Biodistribution in human A431 cell xenografted nu/nu BALB/c mouse full duodenum at 3.7 MBq after 60 mins. The settings on record: in vivo, 1 h. It is filed as ADME, organism-based, A-431.
In data set [10] the test system is Colon. The data set can be described thus: Biodistribution in human A431 cell xenografted nu/nu BALB/c mouse empty colon at 3.7 MBq after 60 mins. Format: ADME, organism-based, A-431. As to conditions: in vivo, 1 h.
The nature of data set [11]: Metabolic stability in mouse liver assessed as compound remaining at 3.7 MBq after 30 mins. It is filed as ADME, tissue-based. As to conditions: read-out: Stability. A digest of the protocol: (§1)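 Non-tumor-bearing mice received 3.7 MBq of the ¹⁸F tracer iv. Plasma and liver were collected at 2, 30 and 60 min and snap-frozen. Samples were extracted in ice-cold MeOH (liver homogenized), centrifuged at 4 °C, then dried, filtered and run on radio-HPLC. Parent fraction = parent peak over total chromatogram radioactivity; plasma extraction efficiency 83.5%. Mean of three studies per time point.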

Data set [12] can be described thus: Biodistribution in human A431 cell xenografted nu/nu BALB/c mouse full caecum at 3.7 MBq after 60 mins. It is filed as ADME, organism-based, A-431. As to conditions: in vivo, 1 h.
A short description of data set [13]: Metabolic stability in mouse plasma assessed as compound remaining at 3.7 MBq after 2 mins. Format: ADME, cell-free. As to conditions: read-out: Stability. In short, it runs like this:
as §1

The next data set relates to Bone. Put plainly: Biodistribution in human A431 cell xenografted nu/nu BALB/c mouse bone at 3.7 MBq after 60 mins. Format: ADME, organism-based, Bone element, A-431. The settings on record: in vivo, 1 h.
For data set [14], the system named is Jejunum. Put plainly: Biodistribution in human A431 cell xenografted nu/nu BALB/c mouse full jejunum at 3.7 MBq after 60 mins. Format: ADME, organism-based, A-431. As to conditions: in vivo, 1 h.
Data set [15] concerns Colon. The data set can be described thus: Biodistribution in human A431 cell xenografted nu/nu BALB/c mouse full colon at 3.7 MBq after 60 mins. It is filed as ADME, organism-based, A-431. The settings on record: in vivo, 1 h.
Data set [16] can be described thus: Metabolic stability in mouse liver assessed as compound remaining at 3.7 MBq after 2 mins. Format: ADME, tissue-based. The settings on record: read-out: Stability. A digest of the protocol: as §1
For another data set, the system named is Spleen. Put plainly: Biodistribution in human A431 cell xenografted nu/nu BALB/c mouse spleen at 3.7 MBq after 60 mins. It is filed as ADME, organism-based, A-431. The settings on record: in vivo, 1 h.
The test system of another data set is Blood. The data set can be described thus: Biodistribution in human A431 cell xenografted nu/nu BALB/c mouse blood at 3.7 MBq after 60 mins. It is filed as ADME, organism-based, A-431. As to conditions: in vivo, 1 h.
In another data set the test system is Lung. Put plainly: Biodistribution in human A431 cell xenografted nu/nu BALB/c mouse lung at 3.7 MBq after 60 mins. As to conditions: in vivo, 1 h. It is filed as ADME, organism-based, A-431.
Data set [17] deals with Duodenum. The data set can be described thus: Biodistribution in human A431 cell xenografted nu/nu BALB/c mouse empty duodenum at 3.7 MBq after 60 mins. It is filed as ADME, organism-based, A-431. The settings on record: in vivo, 1 h.
A short description of data set [18]: Metabolic stability in mouse liver assessed as compound remaining at 3.7 MBq after 60 mins. It is filed as ADME, tissue-based. As to conditions: read-out: Stability. A digest of the protocol:
as §1

Data set [19] is described as follows: Metabolic stability in mouse plasma assessed as compound remaining at 3.7 MBq after 60 mins. It is filed as ADME, cell-free. As to conditions: read-out: Stability. In short, it runs like this: as §1
The test system of data set [20] is Stomach. The data set can be described thus: Biodistribution in human A431 cell xenografted nu/nu BALB/c mouse empty stomach at 3.7 MBq after 60 mins. It is filed as ADME, organism-based, A-431. The settings on record: in vivo, 1 h.
Another data set relates to Muscle tissue. Put plainly: Biodistribution in human A431 cell xenografted nu/nu BALB/c mouse muscle at 3.7 MBq after 60 mins. Format: ADME, organism-based, A-431. As to conditions: in vivo, 1 h.
Data set [21] in a line: Biodistribution in human A431 cell xenografted nu/nu BALB/c mouse tumor at 3.7 MBq after 60 mins. Format: ADME, organism-based, Neoplasm, A-431. The settings on record: in vivo, 1 h.
Data set [22] can be described thus: Metabolic stability in mouse plasma assessed as compound remaining at 3.7 MBq after 30 mins. It is filed as ADME, cell-free. As to conditions: read-out: Stability. A digest of the protocol: as §1

The compound `Nc1cc2ncnc(Nc3cccc(Br)c3)c2cc1N` had a half-inhibitory concentration (IC50) in [1] above 1000 nM.

`CCOc1cc2ncc(C#N)c(Nc3ccc(F)c(Cl)c3)c2cc1NC(=O)/C=C/CNCc1cn(CCF)nn1`: the Drug uptake in the data set on Kidney is given as 0.711 % ID/g; in data set [2] it was 0.392 % ID/g; in [3], 8.561 % ID/g; in data set [4], 0.027 % ID/g; in the data set on Heart it was 0.041 % ID/g; in the data set with Jejunum [5], 0.344 % ID/g. Also, the Drug uptake came to 0.068 % ID/g in data set [6]; 0.006 % ID/g with Brain; 1.341 % ID/g in the data set on Stomach [7]; 0.151 % ID/g in [8]; 1.987 % ID/g with Duodenum [9]; 0.197 % ID/g in the data set on Colon [10]. Further, the Drug uptake came out at 0.161 % ID/g in data set [12]; 0.031 % ID/g in the data set on Bone; 0.489 % ID/g with Jejunum [14]; 0.236 % ID/g with Colon [15]; 0.211 % ID/g in the data set with Spleen; 0.022 % ID/g with Blood. The Drug uptake with Lung came to 0.138 % ID/g; in the data set with Duodenum [17], 1.453 % ID/g; in the data set on Stomach [20] it was 0.215 % ID/g; with Muscle tissue it was 0.018 % ID/g; in [21], 0.082 % ID/g. Also, the remaining at 0.5 h in data set [11] came out at 85.1%; in data set [22], 62.8%. The remaining at 2 min in data set [13] was 98.9%; in data set [16] it was 95%. Further, the remaining at 1 h in [18] is 75.5%; in data set [19], 49.8%.
